Measured values as given in ChEMBL document CHEMBL1129535, “Antitumor agents. 164. Podophenazine, 2'',3''-dichloropodophenazine, benzopodophenazine, and their 4 beta-p-nitroaniline derivatives as novel DNA topoisomerase II inhibitors” (J Med Chem, 1996).

Key:
KB [1] = experiment: Growth inhibitory activity (antiproliferative) against KB/7d cell lines; format: functional, cell-based; details: Homo sapiens
Summary of the method: (§1)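 Cells (50 000 or 5000 per well) were seeded and left overnight. Compound was diluted from DMSO stocks into medium at 2× final and added in duplicate. After 2 days the cells were trypsinized and suspended in PBS with 0.5% trypan blue. Viable cells, those not staining blue, were counted by hemacytometer. IC50 was read graphically. KB/7d is an etoposide-selected multidrug-resistant subclone with reduced topoisomerase II.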

KB [2] = experiment: Growth inhibitory activity (antiproliferative) against KB cell lines; format: functional, cell-based; details: Homo sapiens; summary of the method: as §1
Nucleic Acid [3] = experiment: Stimulation of in vitro Topoisomerase II-Linked DNA Complex Formation and Interference with Etoposide-Induced Cleavage at concentration 100 uM; format: functional
Summary of the method: (§2)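 Buffer: 30 mM Tris-HCl pH 7.6, 60 mM KCl, 8 mM MgCl2, 3 mM ATP, 15 mM β-mercaptoethanol and 30 μg/mL BSA, with 4 U topoisomerase II. Reactions ran 30 min at 37 °C. Protein-linked DNA was K+/SDS-precipitated and counted (cpm), mean ± SD of 2–4 determinations.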

Nucleic Acid [4] = experiment: Stimulation of in vitro Topoisomerase II-Linked DNA Complex Formation and Interference with Etoposide-Induced Cleavage at concentration 1 uM; format: functional; summary of the method: as §2
[5] = The differential toxicity ratio was defined as IC50(KB/7d)/IC50(KB); format: functional
Summary of the method: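 The ratio IC50(KB/7d)/IC50(KB) uses IC50s from 2-day treatments scored by trypan-blue-excluding hemacytometer counts. KB/7d is an etoposide-selected subclone with reduced topoisomerase II.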

Nucleic Acid [6] = experiment: Stimulation of in vitro Topoisomerase II-Linked DNA Complex Formation and Interference with Etoposide-Induced Cleavage at concentration 50 uM; format: functional; summary of the method: as §2

| SMILES | IC50 (KB [1]) | IC50 (KB [2]) | cpm (Nucleic Acid [3]) | cpm (Nucleic Acid [4]) | Ratio [5] | cpm (Nucleic Acid [6]) |
| --- | --- | --- | --- | --- | --- | --- |
| COc1cc([C@@H]2c3cc4nc5cc(Cl)c(Cl)cc5nc4cc3[C@@H](Nc3ccc([N+](=O)[O-])cc3)[C@H]3COC(=O)[C@H]23)cc(OC)c1O | 10.6 µM | 0.48 µM | 101 | 105 | 22 | 103 |
| COc1cc([C@@H]2c3cc4nc5cc(Cl)c(Cl)cc5nc4cc3[C@H](O)[C@H]3COC(=O)[C@H]23)cc(OC)c1OC | 9.2 µM | 13.3 µM | – | – | – | – |
| COc1cc([C@@H]2c3cc4c(cc3[C@@H](O[C@@H]3O[C@@H]5CO[C@@H](C)O[C@H]5[C@H](O)[C@H]3O)[C@H]3COC(=O)[C@H]23)OCO4)cc(OC)c1O [ETOPOSIDE] | 23.8 µM | 0.164 µM | 1840 | 216 | 145 | 2460 |
| COc1cc([C@@H]2c3cc4nc5ccccc5nc4cc3[C@@H](Nc3ccc([N+](=O)[O-])cc3)[C@H]3COC(=O)[C@H]23)cc(OC)c1O | 0.56 µM | 0.11 µM | 446 | 320 | 5 | 309 |
| COc1cc([C@@H]2c3cc(O)c(O)cc3[C@@H](Nc3ccc([N+](=O)[O-])cc3)[C@H]3COC(=O)[C@H]23)cc(OC)c1O | 16.6 µM | 0.42 µM | – | – | 39 | 661 |
| COc1cc([C@@H]2c3cc4nc5cc6ccccc6cc5nc4cc3[C@@H](Nc3ccc([N+](=O)[O-])cc3)[C@H]3COC(=O)[C@H]23)cc(OC)c1O | – | 6.63 µM | – | – | – | – |
| COc1cc([C@@H]2c3cc4c(cc3[C@@H](Nc3ccc([N+](=O)[O-])cc3)[C@H]3COC(=O)[C@H]23)OCO4)cc(OC)c1O | 0.55 µM | 0.032 µM | – | – | 17 KB 7d-1 | 2930 |
| COc1cc([C@@H]2c3cc4nc5ccccc5nc4cc3[C@H](O)[C@H]3COC(=O)[C@H]23)cc(OC)c1OC | 6.21 µM | 23.4 µM | – | – | – | – |
